Columns and labels:
[1] = Growth inhibition of human HCT15 cells; type: functional; settings: HCT-15
NCI-H460 = assay: Growth inhibition of human NCI-H460 cells; type: functional
SN12C = assay: Growth inhibition of human SN12C cells; type: functional
PC-3 = assay: Growth inhibition of human PC3 cells; type: functional
A549 = assay: Growth inhibition of human A549/ATCC cells; type: functional
CCRF-CEM = assay: Growth inhibition of human CCRF-CEM cells; type: functional
T47D = assay: Growth inhibition of human T47D cells; type: functional
U-251 = assay: Growth inhibition of human U251 cells; type: functional
SK-MEL-28 = assay: Growth inhibition of human SK-MEL-28 cells; type: functional
SF-268 = assay: Growth inhibition of human SF268 cells; type: functional
SK-MEL-5 = assay: Growth inhibition of human SK-MEL-5 cells; type: functional
HCT-116 = assay: Growth inhibition of human HCT116 cells; type: functional
[2] = Growth inhibition of human UACC62 cells; type: functional; settings: UACC-62
HT-29 = assay: Growth inhibition of human HT-29 cells; type: functional
[3] = Growth inhibition of human UACC257 cells; type: functional; settings: UACC-257
SW-620 = assay: Growth inhibition of human SW620 cells; type: functional
[4] = Growth inhibition of human RXF393 cells; type: functional; settings: RXF 393
[5] = Growth inhibition of human HOP92 cells; type: functional; settings: HOP-92
A498 = assay: Growth inhibition of human A498 cells; type: functional
DU-145 = assay: Growth inhibition of human DU145 cells; type: functional
SK-MEL-2 = assay: Growth inhibition of human SK-MEL-2 cells; type: functional
TK-10 = assay: Growth inhibition of human TK10 cells; type: functional
[6] = Growth inhibition of human HCC2998 cells; type: functional; settings: HCC 2998
CAKI-1 = assay: Growth inhibition of human CAKI-1 cells; type: functional
[7] = Growth inhibition of human LOXIMVI cells; type: functional; settings: LOX IMVI
HOP-62 = assay: Growth inhibition of human HOP62 cells; type: functional
NCI-H23 = assay: Growth inhibition of human NCI-H23 cells; type: functional
[8] = Growth inhibition of human Hs 578T cells; type: functional
[9] = Growth inhibition of human SF539 cells; type: functional; settings: SF-539
[10] = Growth inhibition of human OVCAR5 cells; type: functional; settings: OVCAR-5
Malme-3M = assay: Growth inhibition of human MALME-3M cells; type: functional
SK-OV-3 = assay: Growth inhibition of human SKOV3 cells; type: functional
[11] = Growth inhibition of human OVCAR3 cells; type: functional; settings: OVCAR-3
[12] = Growth inhibition of human SF295 cells; type: functional; settings: SF-295
MDA-MB-435 = assay: Growth inhibition of human MDA-MB-435 cells; type: functional
[13] = Growth inhibition of human OVCAR8 cells; type: functional; settings: OVCAR-8
K562 = assay: Growth inhibition of human K562 cells; type: functional
SNB-75 = assay: Growth inhibition of human SNB75 cells; type: functional
IGROV-1 = assay: Growth inhibition of human IGROV1 cells; type: functional
M14 = assay: Growth inhibition of human M14 cells; type: functional
786-0 = assay: Growth inhibition of human 786-0 cells; type: functional
RPMI-8226 = assay: Growth inhibition of human RPMI8226 cells; type: functional
[14] = Growth inhibition of human BT549 cells; type: functional; settings: BT-549
NCI-H226 = assay: Growth inhibition of human NCI-H226 cells; type: functional
[15] = Growth inhibition of human NCI-ADR-RES cells; type: functional
SR = assay: Growth inhibition of human SR cells; type: functional
[16] = Growth inhibition of human UO31 cells; type: functional; settings: UO-31
HL-60(TB) = assay: Growth inhibition of human HL-60(TB) cells; type: functional
KM12 = assay: Growth inhibition of human KM12 cells; type: functional
MCF7 = assay: Growth inhibition of human MCF7 cells; type: functional
ACHN = assay: Growth inhibition of human ACHN cells; type: functional
MDA-MB-468 = assay: Growth inhibition of human MDA-MB-468 cells; type: functional
[17] = Growth inhibition of human OVCAR4 cells; type: functional; settings: OVCAR-4
SNB-19 = assay: Growth inhibition of human SNB19 cells; type: functional
[18] = Growth inhibition of human EKVX cells; type: functional
COLO 205 = assay: Growth inhibition of human COLO205 cells; type: functional
NCI-H322M = assay: Growth inhibition of human NCI-H322M cells; type: functional
Chymotrypsinogen A = Chymotrypsinogen A (Bos taurus, UniProt P00766); assay: Inhibition of bovine pancreatic alpha-chymotrypsin using Suc-Leu-Leu-Val-Tyr-AMC as substrate by fluorescence assay; settings: read-out: Ki
In short: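 Enzyme incubated at 20 °C in 50 mM Tris pH 8.0, 100 mM NaCl, 5 mM EDTA, 7.5% DMSO with varied inhibitor concentrations. Substrate hydrolysis followed for 10 min. Ki from progress curves; mean of three determinations.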

[19] = Growth inhibition of human MOLT4 cells; type: functional; settings: MOLT-4
MDA-MB-231 = assay: Growth inhibition of human MDA-MB-231 cells; type: functional
NCI-H522 = assay: Growth inhibition of human NCI-H522 cells; type: functional

With `CC(C)C[C@H](NC(=O)[C@H](Cc1ccccc1)NC(=O)c1cnccn1)B(O)O` [BORTEZOMIB] the GI50 [1] was 1.51 nM, the GI50 (NCI-H460) was 4.47 nM and the GI50 (SN12C) was 1.1 nM. For the same compound, the GI50 (PC-3) was 2.63 nM, the GI50 (A549) was 3.09 nM and the GI50 (CCRF-CEM) was 0.35 nM. The GI50 (T47D) was 0.6 nM, the GI50 (U-251) was 1.55 nM and the GI50 (SK-MEL-28) was 0.46 nM. For the same compound, the GI50 (SF-268) was 1.17 nM, the GI50 (SK-MEL-5) was 0.68 nM and the GI50 (HCT-116) was 0.6 nM. It also gave a GI50 [2] of 0.91 nM, a GI50 (HT-29) of 0.95 nM and a GI50 [3] of 0.59 nM. The GI50 (SW-620) was 0.55 nM, the GI50 [4] was 0.71 nM and the GI50 [5] was 1 nM. The GI50 (A498) was 0.48 nM, the GI50 (DU-145) was 1.7 nM and the GI50 (SK-MEL-2) was 1.07 nM. It also gave a GI50 (TK-10) of 1 nM, a GI50 [6] of 0.6 nM and a GI50 (CAKI-1) of 0.66 nM. For the same compound, the GI50 [7] was 0.78 nM, the GI50 (HOP-62) was 4.47 nM and the GI50 (NCI-H23) was 1 nM. For the same compound, the GI50 [8] was 1.02 nM, the GI50 [9] was 0.59 nM and the GI50 [10] was 1.55 nM. It also gave a GI50 (Malme-3M) of 0.45 nM, a GI50 (SK-OV-3) of 13.8 nM and a GI50 [11] of 0.54 nM. It also gave a GI50 [12] of 1.7 nM, a GI50 (MDA-MB-435) of 0.44 nM and a GI50 [13] of 2.63 nM. The GI50 (K562) was 1.17 nM, the GI50 (SNB-75) was 2.04 nM and the GI50 (IGROV-1) was 2.24 nM. It also gave a GI50 (M14) of 0.93 nM, a GI50 (786-0) of 1.44 nM and a GI50 (RPMI-8226) of 0.23 nM. It also gave a GI50 [14] of 0.55 nM, a GI50 (NCI-H226) of 0.46 nM and a GI50 [15] of 12.3 nM. For the same compound, the GI50 (SR) was 0.85 nM, the GI50 [16] was 1.05 nM and the GI50 (HL-60(TB)) was 1.9 nM. The GI50 (KM12) was 1.7 nM, the GI50 (MCF7) was 0.55 nM and the GI50 (ACHN) was 0.79 nM. For the same compound, the GI50 (MDA-MB-468) was 1.48 nM, the GI50 [17] was 1.95 nM and the GI50 (SNB-19) was 2.04 nM. It also gave a GI50 [18] of 3.02 nM, a GI50 (COLO 205) of 1.23 nM and a GI50 (NCI-H322M) of 17.8 nM. For the same compound, the Ki (Chymotrypsinogen A) was 2400 nM, the GI50 [19] was 0.51 nM and the GI50 (MDA-MB-231) was 1.26 nM. For the same compound, the GI50 (NCI-H522) was 1.44 nM.

Source: ChEMBL document CHEMBL3286129, “Optimization of peptidomimetic boronates bearing a P3 bicyclic scaffold as proteasome inhibitors” (Eur J Med Chem, 2014)
